An excerpt weighted towards active compounds, which were near 2.9% of everything screened.
GalR3 antagonist: GalR3 antagonists in HEK293 cells, primary screen, cell-based, fluorescence readout; 360,000 tested, 0.44% active; AID 651719, 2012; HEK293 GalR3-CNG cAMP membrane potential fluorescence; galR3 body fused to GalR1 C-terminus; inhibition, % at 3 µM; Galanin receptor type 3 (Homo sapiens), O60755;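 active means inhibition above the screen-wide average plus 3 SD, cut at about 13% in these data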;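 further: forskolin and galanin both at EC90 stimulate the cells; cAMP rise reported by CNG channel membrane potential dye signal; 0% = forskolin plus galanin with DMSO and 100% = forskolin alone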
Target sequence (O60755 1-299 limits assumed): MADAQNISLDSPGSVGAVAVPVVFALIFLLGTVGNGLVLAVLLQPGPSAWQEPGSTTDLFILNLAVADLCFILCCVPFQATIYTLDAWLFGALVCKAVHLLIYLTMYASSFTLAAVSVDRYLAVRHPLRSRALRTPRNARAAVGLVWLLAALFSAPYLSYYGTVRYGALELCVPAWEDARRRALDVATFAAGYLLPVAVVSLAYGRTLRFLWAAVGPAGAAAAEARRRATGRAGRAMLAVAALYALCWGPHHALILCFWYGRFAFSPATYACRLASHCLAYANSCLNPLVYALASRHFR
Calb FLC: C. albicans growth inhibition with fluconazole, primary screen, CaCi-2 strain, Alamar Blue fluorescence. C. albicans CaCi-2 + fluconazole, 48 h. 300,000 tested, 0.57% active. growth inhibition, % (no concentration beside the values). AID 1979, 2009;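 active means growth inhibition above about 58% in most replicates, limit read from the data, passing the limit was not always enough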;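 further: all wells also contain fluconazole at 8 µg/ml as a sub-toxic cotreatment; 0% = median of DMSO wells and 100% = median of geldanamycin control wells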
TAG inh: inhibitors of triacylglycerol accumulation, primary screen, cell-based, uHTS, fluorescence, H9c2 | 230,000 tested, 0.66% active | inhibition, % at 12.5 µM | H9c2 cells, Nile Red lipid (TAG) fluorescence; cells loaded with 200 µM oleic acid;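 active means pattern-corrected inhibition of lipid staining of at least 50% with the nuclear-stain viability signal not falling by more than 50%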;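 further: 0% = DMSO wells and 100% = triacsin C control wells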
MC4R antagonist: MC4R antagonists of cAMP signaling, primary screen, cell-based, TR-FRET, antagonist arm of biased-ligand search | Melanocortin receptor 4 (Homo sapiens), P32245 | MC4R-expressing cells, MTII-stimulated cAMP, LANCE TR-FRET | inhibition, % at 6.5 µM | 360,000 tested, 0.48% active | AID 540295, 2011;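 active means inhibition above its plate's cutoff, the mean of tested wells on that plate plus 3 SD, cut at about 29% in these data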;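 further: 0% = Melanotan II alone and 100% = Melanotan II plus saturating MCL0020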
Target sequence (P32245 whole entry, looked up): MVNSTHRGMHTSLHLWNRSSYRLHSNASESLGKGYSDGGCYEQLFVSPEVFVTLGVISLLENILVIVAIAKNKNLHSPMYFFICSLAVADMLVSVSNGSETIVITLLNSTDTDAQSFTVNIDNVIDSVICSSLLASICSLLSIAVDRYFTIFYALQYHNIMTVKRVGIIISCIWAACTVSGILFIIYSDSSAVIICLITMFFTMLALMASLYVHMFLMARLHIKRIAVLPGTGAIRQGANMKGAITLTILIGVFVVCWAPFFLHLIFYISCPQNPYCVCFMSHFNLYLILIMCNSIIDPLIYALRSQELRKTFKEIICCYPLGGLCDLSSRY
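material = U2OS cells stably expressing human melanocortin 4 receptor (MC4R) | also added = Melanotan II challenge | dosing = single nominal compound dose of 6.5 µM | detection = TR-FRET with Eu-cAMP and labeled anti-cAMP, 671 nm | replication = singlicate | timing = compound 30 min, challenge 1 h, detection 1 h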
MC4R ag barr: MC4R agonists recruiting beta-arrestin, primary screen, cell-based, luminescence, agonist arm of biased-ligand search; 360,000 tested, 0.98% active; activation, % at 8.9 µM; U2OS MC4R beta-arrestin complementation; percent of melanotan II response, DMSO zero; Melanocortin receptor 4 (Homo sapiens), P32245;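 active means activation above a per-plate cutoff, the mean activation of sample wells on that plate plus 3 SD, cut at about 8% in these data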
Efflux pump mplx: inhibitors of Candida efflux pumps in yeast, primary screen, S. cerevisiae, Nile Red, multiplex; S. cerevisiae Candida pump triplex; inhibition, % at 10 µM; 330,000 tested, 0.44% active; AID 485275, 2010;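 active means plate passing quality check with inhibition over a set limit, or well fluorescence over plate mean plus 4 SD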;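 further: Nile Red retained in pooled yeast measured as flow cytometry median fluorescence; 0% = buffer negative control and 100% = Enniatin B positive control; higher means more Nile Red kept so more efflux inhibition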
* = called active by the depositor; . = no result given.

SMILES | GalR3 antagonist | Calb FLC | TAG inh | MC4R antagonist | MC4R ag barr | Efflux pump mplx
Cc1cccc(C)c1OCC(=O)NNC(=S)NC(=O)C1CC1 | -2 | 76* | 26 | -3 | -4 | -1
CCOC(=O)c1sc(=NC(=O)c2ccco2)n(C)c1C | -5 | 106* | -5 | -5 | 1 | 0
CC1C(=O)N(Cc2cn(Cc3ccco3)nn2)CCS(=O)(=O)N1Cc1ccc(-c2ccc(F)cc2Cl)cc1 (configuration not stated) | -4 | . | . | . | . | .
O=C(Nc1ccc(-c2nc3ncccc3o2)cc1)c1ccc(Br)o1 | -3 | 33 | 69* | 19 | 5 | 0
CCOC(=O)C1CCCN(S(=O)(=O)c2ccc(C)cc2)C1 (configuration not stated) | -8 | -7 | -14 | 3 | 3 | 0
CC(=O)Nc1sc2c(c1-c1nc3ccccc3s1)CN(C(C)C)CC2 | 0 | . | 78* | 0 | -1 | 0
Cc1ccc(NC(=S)c2nc3ccccc3[nH]2)cc1 | -1 | 85* | 29 | 4 | 1 | 0
CCOc1ccc(/C=N/NC(=O)c2[nH]ncc2Br)c(O)c1 | -1 | 114* | 21 | 5 | -4 | 1
Nc1ccc(Sc2ccc([N+](=O)[O-])cc2)cc1 | -2 | 93* | 4 | 2 | -2 | 0
COc1ccc(-n2c(N)cc(=O)[nH]c2=O)cc1 | . | 2 | . | . | . | 0
O=C(CNC(=O)c1ccc(Cl)cc1)c1ccc(Br)cc1 | -10 | -2 | . | 2 | 5 | 0
CCOc1ccc2nc(N3C(=O)/C(=C/c4ccccc4)NC3=S)sc2c1 | -4 | 92* | . | 4 | 0 | 0
C[C@H](CO)N1C[C@H](C)[C@@H](CN(C)S(=O)(=O)c2ccc3c(c2)OCCCO3)OCc2cn(nn2)CCCC1=O | -4 | . | -2 | 0 | -1 | .
Nc1nc(-c2ccccc2)c(N=Nc2ccccc2Cl)s1 | -6 | 101* | . | -4 | -2 | 0
CC(=O)Nc1ccc(OC(F)(F)C(F)F)c(NC(C)=O)c1 | -6 | 8 | . | 10 | -1 | 0
O=C(C[C@H]1CC[C@H]2[C@@H](COC[C@@H](O)CN2S(=O)(=O)c2ccc(F)cc2)O1)N[C@@H]1CCN(Cc2ccccc2)C1 | -1 | . | . | . | . | .
CCOc1ccc(N2C(=O)C(C)CNC2=S)cc1 (configuration not stated) | -6 | . | -2 | -3 | 0 | .
CCN(c1ccccc1)S(=O)(=O)c1ccc(C(=O)Nc2nnc(C3CC3)o2)cc1 | 1 | 79* | . | -8 | -3 | 0
COc1ccc(S(=O)(=O)Nc2ccc(-n3cnnn3)cc2)cc1Br | 0 | . | 7 | -9 | -2 | .
COc1ccc(-n2c(-c3cccc(C)c3[N+](=O)[O-])n[nH]c2=S)cc1 | 0 | 74* | -1 | 3 | -2 | 0
COC(=O)c1cc2c(n1S(=O)(=O)c1ccc(C)cc1)C(=O)C(=O)c1[nH]cc(C(=O)OCc3ccccc3)c1-2 | . | . | 125 | -27 | 37* | .
O=c1c2cc(Br)ccc2nc(-c2cccc(C(F)(F)F)c2)n1O | 3 | 90* | -9 | 10 | 1 | 0
O=C(O)c1ccc(N/N=C/c2ccc(-c3ccc(Cl)cc3Cl)o2)cc1 | -6 | -9 | 53* | 14 | 2 | 0
C[C@H]1[C@H](c2ccccc2)Oc2cccc(N3CCCC3)c2S(=O)(=O)N1Cc1cccc(F)c1 | -5 | . | . | . | . | .
Cc1ccc([N+](=O)[O-])cc1-c1[nH]c(-c2ccc(O)c(O)c2)nc1-c1ccccc1 | -5 | 112* | . | 3 | 5 | 0
SMILES | GalR3 antagonist | Calb FLC | TAG inh | MC4R antagonist | MC4R ag barr | Efflux pump mplx
CCCCC1CC2=C(C(=O)OC(C)(C)O2)C(c2ccc3ccccc3c2)O1 (configuration not stated) | -5 | . | . | . | . | .
COc1cc(OC)cc(C(=O)NCC(=O)NCCN2C(=O)S/C(=C\c3ccccc3Cl)C2=O)c1 | -5 | . | 9 | 7 | 4 | 0
CC(=O)NC(c1cc(Cl)c2cccnc2c1O)C(C)C (configuration not stated) | -5 | . | 65* | 3 | -1 | 0
O=C(N/N=C\c1ccc(CNS(=O)(=O)c2ccccc2)o1)C(=O)Nc1ccc(F)cc1 | -5 | 1 | . | 12 | -1 | 0
CNC(=S)N/N=C/c1ccc(-c2ccc(Cl)c([N+](=O)[O-])c2)o1 | -3 | 85* | . | -16 | 4 | 0
Cc1ccc(O)c(C(=O)c2cnc3c(c2)CN(C)C(=O)N3)c1 | -4 | -14 | . | 4 | -1 | 0
COc1ccc(Nc2nc(Nc3ccc(OC)cc3)nc(-n3[nH]c(=O)c(C)c3C)n2)cc1 | -4 | 1 | 57* | 18 | -3 | 0
COc1ccc(/C=N\NC(=O)COc2ccc(C(C)(C)C)cc2)cc1Cn1nc(C)cc1C | -2 | 2 | 0 | 4 | 22* | 0
COC(=O)[C@@]12C[C@@H](CC(=O)NCCC(C)C)C(=O)N(Cc3ccccc3)C1=CCC(C)(C)C2 | -4 | . | . | . | . | .
COC(=O)Nc1nc(-c2ccccc2)c(C(=O)c2ccccc2)s1 | 5 | -1 | 65* | -31 | -1 | 0
Cc1ccc(NC(=O)c2noc(C(C)C)c2[N+](=O)[O-])cc1 | -6 | 92* | -10 | 9 | -3 | 0
Cc1ccc(NC(=O)NCc2ccccn2)c(C)c1 | 7 | 95* | -10 | 3 | -3 | 0
CC1(C2CCC3C4CCC5CC6(CCC5(C)C4C(=O)CC32C)OCCO6)OCCO1 (configuration not stated) | 0 | . | 2 | 6 | 0 | .
COC(=O)c1cc2c(c3c4cc(OC)ccc4n(S(=O)(=O)c4ccc(OC)cc4)c13)C(=O)N(Cc1ccc(C(F)(F)F)cc1)C2 | -2 | . | . | . | . | .
Nc1[nH]c(C(=O)c2ccccc2)c(-c2ccc(Br)cc2)c1C(=O)c1ccccc1 | -3 | . | . | . | . | .
N#CCCN(Cc1ccccc1)C(C(=O)NC1CCCCC1)c1ccnc2ccccc12 (configuration not stated) | -10 | . | . | . | . | .
Cc1cccc(C(=O)NNC(=S)NC(=O)c2cccs2)c1 | 2 | 102* | -2 | 20 | 1 | 0
O=C(N/N=C\c1cc(Cl)ccc1O)c1ccc(S(=O)(=O)N2CCCCC2)cc1 | 2 | 92* | . | 1 | 1 | 0
N#CC(c1ccc(Cl)cc1)c1ccc2c(C(F)(F)F)cc(C(F)(F)F)nc2n1 (configuration not stated) | 36* | 4 | 26 | -5 | -3 | 0
O=[N+]([O-])c1cc(/C=N/Nc2nc3ccccc3[nH]2)c(O)cc1O | -2 | 88* | . | . | . | 0
C[C@@H]1Cn2cnc(C(=O)Nc3ccccc3)c2C(=O)N1 | -8 | . | 8 | 20 | 1 | .
CC(C)OC(=O)c1sc2nc(-c3ccccc3)ccc2c1N | -8 | 13 | . | 7 | 9.5* | 0
OC(c1ccccc1)c1nc(-c2cccc(C(F)(F)F)c2)cs1 (configuration not stated) | -4 | . | -14 | 11 | 9.5* | .
